In ChEMBL document CHEMBL1155785 (Bioorg Med Chem, 2008):
Values belong to the compound of their own block, whether it stands above or below them. Activity calls are given as the source filed them. No cut-off for these calls is given here.

Columns and labels:
[1] = target: T1, Receptor-type tyrosine-protein phosphatase F (Homo sapiens, UniProt P10586); assay: Inhibition of human recombinant LAR
[2] = target: T1, Receptor-type tyrosine-protein phosphatase F; assay: Inhibition of human recombinant LAR at 20 ug/mL
In short: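 Single-concentration test at 20 µg/mL. Recombinant LAR (300 nM) was preincubated 10 min with compound at pH 8.0 (Tris/NaCl/EDTA/DTT). Hydrolysis of 2 mM pNPP (stock in substrate buffer) was then followed at pH 6.0 MES buffer, room temperature. Initial rate was taken at 405 nm and expressed as % inhibition.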

[3] = target: T1, Receptor-type tyrosine-protein phosphatase F; assay: Inhibition of human recombinant LAR upto 100 uM; settings: in the assay text read “at 20 ug/mL” for “upto 100 uM”
In short: (§1)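 Recombinant LAR (300 nM) was preincubated 10 min with inhibitor in DMSO in pH 8.0 buffer (50 mM Tris, 50 mM NaCl, 2 mM EDTA, 2 mM DTT). Reaction was started with pH 6.0 MES substrate buffer holding 2 mM pNPP, at room temperature. pNP release was read continuously at 405 nm, using the initial linear rate. IC50 came from a Hill-equation nonlinear fit, mean ± SD of three replicates.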

[4] = target: T1, Receptor-type tyrosine-protein phosphatase F; assay: Inhibition of LAR; in short: as §1
[5] = target: T2, Tyrosine-protein phosphatase non-receptor type 2 (Homo sapiens, UniProt P17706); assay: Inhibition of TCPTP
T2 sequence (P17706 whole entry): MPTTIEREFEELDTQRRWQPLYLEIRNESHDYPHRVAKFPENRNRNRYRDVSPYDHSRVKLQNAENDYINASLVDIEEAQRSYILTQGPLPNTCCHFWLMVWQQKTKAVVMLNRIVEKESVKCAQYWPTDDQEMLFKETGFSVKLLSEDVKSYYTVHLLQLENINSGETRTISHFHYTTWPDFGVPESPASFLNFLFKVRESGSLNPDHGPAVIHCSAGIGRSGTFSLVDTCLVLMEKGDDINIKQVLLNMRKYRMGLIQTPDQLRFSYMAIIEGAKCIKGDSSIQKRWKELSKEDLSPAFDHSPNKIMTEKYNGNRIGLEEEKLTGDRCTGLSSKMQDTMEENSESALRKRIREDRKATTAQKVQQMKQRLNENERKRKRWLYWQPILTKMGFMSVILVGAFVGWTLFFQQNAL

[6] = target: T3, Receptor-type tyrosine-protein phosphatase C (Homo sapiens, UniProt P08575); assay: Inhibition of CD45
T3 sequence (P08575 whole entry): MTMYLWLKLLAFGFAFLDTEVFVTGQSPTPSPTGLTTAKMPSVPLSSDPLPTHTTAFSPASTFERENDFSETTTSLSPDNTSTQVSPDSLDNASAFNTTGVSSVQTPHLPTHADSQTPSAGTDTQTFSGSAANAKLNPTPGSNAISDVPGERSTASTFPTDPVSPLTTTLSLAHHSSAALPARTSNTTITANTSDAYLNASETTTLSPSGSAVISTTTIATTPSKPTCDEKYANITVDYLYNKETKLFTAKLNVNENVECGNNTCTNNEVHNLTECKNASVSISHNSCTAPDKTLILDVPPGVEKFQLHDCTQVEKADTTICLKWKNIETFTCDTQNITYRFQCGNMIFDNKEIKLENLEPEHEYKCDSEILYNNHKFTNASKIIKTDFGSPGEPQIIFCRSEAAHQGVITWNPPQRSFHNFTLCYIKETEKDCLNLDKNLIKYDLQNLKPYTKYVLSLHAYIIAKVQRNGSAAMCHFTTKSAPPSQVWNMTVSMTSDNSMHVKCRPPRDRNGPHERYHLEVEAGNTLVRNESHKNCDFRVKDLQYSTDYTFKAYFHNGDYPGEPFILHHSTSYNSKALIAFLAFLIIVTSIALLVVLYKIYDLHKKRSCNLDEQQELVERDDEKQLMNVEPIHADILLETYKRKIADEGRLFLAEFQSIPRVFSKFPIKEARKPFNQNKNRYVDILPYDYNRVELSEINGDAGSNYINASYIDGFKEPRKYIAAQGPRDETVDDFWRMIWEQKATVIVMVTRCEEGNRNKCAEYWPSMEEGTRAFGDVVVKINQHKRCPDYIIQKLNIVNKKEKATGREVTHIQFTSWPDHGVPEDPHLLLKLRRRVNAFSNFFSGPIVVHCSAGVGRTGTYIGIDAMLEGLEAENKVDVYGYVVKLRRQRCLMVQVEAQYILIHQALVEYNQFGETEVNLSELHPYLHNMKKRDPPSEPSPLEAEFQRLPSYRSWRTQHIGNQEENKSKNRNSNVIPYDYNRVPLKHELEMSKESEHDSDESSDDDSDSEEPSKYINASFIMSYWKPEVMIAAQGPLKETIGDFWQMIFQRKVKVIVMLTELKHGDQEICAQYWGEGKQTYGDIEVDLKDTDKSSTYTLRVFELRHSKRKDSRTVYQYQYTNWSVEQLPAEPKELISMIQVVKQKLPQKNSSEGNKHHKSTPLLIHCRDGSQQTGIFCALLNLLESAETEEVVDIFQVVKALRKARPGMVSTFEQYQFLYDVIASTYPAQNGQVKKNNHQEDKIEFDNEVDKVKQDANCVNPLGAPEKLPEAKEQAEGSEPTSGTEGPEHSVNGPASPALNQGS

[7] = target: T4, Tyrosine-protein phosphatase non-receptor type 1 (Homo sapiens, UniProt P18031); assay: Inhibition of PTP1B
T4 sequence (P18031 whole entry): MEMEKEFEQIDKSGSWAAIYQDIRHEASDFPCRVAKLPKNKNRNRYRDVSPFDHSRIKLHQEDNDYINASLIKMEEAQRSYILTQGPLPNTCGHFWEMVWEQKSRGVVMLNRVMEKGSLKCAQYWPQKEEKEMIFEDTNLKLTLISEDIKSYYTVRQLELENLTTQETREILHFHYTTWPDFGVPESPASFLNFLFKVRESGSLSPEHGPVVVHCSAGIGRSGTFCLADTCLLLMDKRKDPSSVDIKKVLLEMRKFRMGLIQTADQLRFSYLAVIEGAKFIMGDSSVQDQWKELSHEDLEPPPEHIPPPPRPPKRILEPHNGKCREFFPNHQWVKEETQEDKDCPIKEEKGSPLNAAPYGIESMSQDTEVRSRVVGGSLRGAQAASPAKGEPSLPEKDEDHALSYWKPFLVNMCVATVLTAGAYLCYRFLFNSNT

[8] = Inhibition of Yersinia PTPase; design: species or system Yersinia sp.
[9] = target: T1, Receptor-type tyrosine-protein phosphatase F; assay: Inhibition of dialyzed human LAR assessed as recovery of enzyme activity at 20 uM after 24 hrs
In short: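 LAR (1500 nM) was preincubated 10 min at pH 8.0 with 20 µM inhibitor or 2% DMSO, then dialyzed against enzyme buffer. Aliquots were withdrawn at set times up to 24 h and assayed for pNPP phosphatase activity at pH 6.0, read at 405 nm.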

T1 sequence (P10586 whole entry): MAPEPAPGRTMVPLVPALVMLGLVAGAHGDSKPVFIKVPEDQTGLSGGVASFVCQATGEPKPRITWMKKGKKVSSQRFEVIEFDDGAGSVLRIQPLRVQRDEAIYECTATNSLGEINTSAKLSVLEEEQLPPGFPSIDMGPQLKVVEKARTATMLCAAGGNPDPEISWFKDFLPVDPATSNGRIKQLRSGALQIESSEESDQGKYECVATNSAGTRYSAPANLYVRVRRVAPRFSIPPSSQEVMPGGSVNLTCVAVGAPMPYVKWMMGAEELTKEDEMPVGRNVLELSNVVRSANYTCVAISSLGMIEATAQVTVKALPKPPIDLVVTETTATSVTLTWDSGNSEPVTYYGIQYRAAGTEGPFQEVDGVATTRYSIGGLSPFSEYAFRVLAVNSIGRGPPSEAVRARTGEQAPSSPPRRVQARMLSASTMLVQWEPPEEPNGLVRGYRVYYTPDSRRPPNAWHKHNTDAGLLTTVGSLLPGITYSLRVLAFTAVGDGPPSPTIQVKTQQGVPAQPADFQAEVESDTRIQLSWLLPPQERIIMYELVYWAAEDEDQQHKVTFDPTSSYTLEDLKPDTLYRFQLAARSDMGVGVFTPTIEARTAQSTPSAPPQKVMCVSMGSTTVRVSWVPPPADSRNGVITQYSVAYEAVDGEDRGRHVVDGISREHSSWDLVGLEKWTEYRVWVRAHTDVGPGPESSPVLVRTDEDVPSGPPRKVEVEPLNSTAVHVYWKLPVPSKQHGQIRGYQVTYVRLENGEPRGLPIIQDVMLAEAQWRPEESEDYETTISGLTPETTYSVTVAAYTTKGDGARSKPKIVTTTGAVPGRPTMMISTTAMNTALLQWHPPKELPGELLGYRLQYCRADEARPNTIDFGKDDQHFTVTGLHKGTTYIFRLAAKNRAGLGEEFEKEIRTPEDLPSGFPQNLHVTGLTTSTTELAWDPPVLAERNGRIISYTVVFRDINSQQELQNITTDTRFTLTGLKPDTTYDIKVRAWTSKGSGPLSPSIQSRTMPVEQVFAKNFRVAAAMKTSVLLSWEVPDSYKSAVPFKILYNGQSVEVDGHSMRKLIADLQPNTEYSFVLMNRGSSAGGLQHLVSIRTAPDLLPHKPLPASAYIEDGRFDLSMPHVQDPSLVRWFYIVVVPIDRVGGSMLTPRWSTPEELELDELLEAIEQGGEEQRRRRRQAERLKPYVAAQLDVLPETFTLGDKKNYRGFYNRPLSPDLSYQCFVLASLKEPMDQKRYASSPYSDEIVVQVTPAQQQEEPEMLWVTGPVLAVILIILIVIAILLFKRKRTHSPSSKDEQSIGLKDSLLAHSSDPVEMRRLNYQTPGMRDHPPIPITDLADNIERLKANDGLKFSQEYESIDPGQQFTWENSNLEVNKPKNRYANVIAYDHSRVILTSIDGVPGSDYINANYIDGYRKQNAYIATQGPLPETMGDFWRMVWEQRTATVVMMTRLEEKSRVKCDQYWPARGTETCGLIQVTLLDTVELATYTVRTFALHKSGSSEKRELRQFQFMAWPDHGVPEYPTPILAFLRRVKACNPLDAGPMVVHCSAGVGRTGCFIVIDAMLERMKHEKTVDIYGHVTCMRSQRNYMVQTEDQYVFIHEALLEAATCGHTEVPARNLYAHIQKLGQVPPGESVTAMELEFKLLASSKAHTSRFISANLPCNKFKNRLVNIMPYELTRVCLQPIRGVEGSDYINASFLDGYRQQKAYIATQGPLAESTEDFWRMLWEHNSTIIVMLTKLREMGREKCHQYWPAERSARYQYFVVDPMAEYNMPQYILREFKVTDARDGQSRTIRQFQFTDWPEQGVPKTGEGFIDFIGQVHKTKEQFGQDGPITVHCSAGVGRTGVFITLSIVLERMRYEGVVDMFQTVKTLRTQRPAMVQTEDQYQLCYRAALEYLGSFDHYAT

IC50 [1]: 21.9 µM
Compound: COc1ccc2c(c1C=O)CC(O)OC2=O (stereo unspecified)

inhibition [2]: < 5%
Activity [3]: inactive
Compound: COC(=O)c1ccc(OC)c(C=O)c1CC=O

inhibition [2]: < 5%
Activity [3]: inactive
Compound: COC(=O)c1ccc(OC)c(CO)c1CCO

IC50 [1]: 1.53 µM
Compound: COc1c(C=O)c2c(c3c1CC(C)(C)C3)C(=O)OC(O)C2 (stereo unspecified)

inhibition [2]: < 5%
Compound: COc1ccc2c(c1)CC(O)OC2=O (stereo unspecified)

IC50 [4]: 18.2 µM
IC50 [5]: 0.68 µM
Compound: CSc1ccnc(C[S+]([O-])c2nc3cc(OC(C)C)ccc3[nH]2)c1 (stereo unspecified)

Ki [4]: 1.3 µM
Ki [5]: 0.049 µM
Compound: CC(=O)NC(Cc1ccc(N(C(=O)C(=O)O)c2ccccc2C(=O)O)c2ccccc12)C(=O)NCCCCCOc1cc2ccccc2cc1C(=O)O (stereo unspecified)

inhibition [2]: < 5%
Activity [3]: inactive
Compound: COc1ccc(C(=O)O)c(CCO)c1CO

IC50 [4]: 116 µM
IC50 [6]: 0.28 µM
IC50 [7]: 2 µM
Compound: O=C(O)COc1c(O)cc(-c2cc(C(F)(F)F)cc(C(F)(F)F)c2)cc1OCc1cccc(C(F)(F)F)c1

inhibition [2]: < 5%
Compound: COc1ccc2c(c1C=O)CCOC2=O

IC50 [8]: 1.7 µM
Compound: O=C(O)C(=O)c1ccc(OCc2cc(COc3ccc(C(=O)C(=O)O)cc3)cc(COc3ccc(C(=O)C(=O)O)cc3)c2)cc1

IC50 [4]: 320 µM
Compound: O=C(O)COc1c(C(=O)O)sc(-c2ccc(NC(=O)c3cccnc3)cc2)c1Br

Activity [9]: Active
inhibition [2]: 20%
Compound: COc1ccc2c(c1C=O)CC(O)OC2 (stereo unspecified)
